# CAL PDZ FP-1: CAL PDZ (human) peptide binding inhibition; purified CAL PDZ, TMR-peptide fluorescence polarization, 1 h; inhibition, % at 24.9 µM; hit rate 0.92% among 300,000; AID 602252;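 active = mean inhibition of at least 30% with at least half of replicates also reaching 30%; inconclusive = no clear call, values can overlap the other calls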;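 also: 0% = DMSO neutral control and 100% = excess unlabeled competitor peptide PRC23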
# dFosB activator: activators of mouse delta FosB homodimer; P13346; purified delta FosB, TAMRA-CDK5 oligo fluorescence polarization; percent of positive-control signal above neutral wells; activation, % at 25 µM; hit rate 0.99% among 340,000; AID 493131;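 active = mean activation above about 17%, with every replicate also reaching it, limit read from the data, passing the limit was not always enough; inconclusive = only one of the two conditions met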
# CDK5 inh: inhibitors of human CDK5/p35 kinase. Q00535+Q15078. Recombinant CDK5/p35, ADP-Glo luminescence, 60 min. inhibition, % at 10 µM. hit rate 0.01% among 330,000. AID 488839;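 active = highest replicate inhibition of at least 50% and at least 75% of replicates reaching 50%; inconclusive = only one of the two criteria met; inactive = both criteria failed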;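 also: plate controls were DMSO neutral control for no effect and GW8510 at 10 µM for full effect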
# Target sequence (Q00535 whole entry, looked up): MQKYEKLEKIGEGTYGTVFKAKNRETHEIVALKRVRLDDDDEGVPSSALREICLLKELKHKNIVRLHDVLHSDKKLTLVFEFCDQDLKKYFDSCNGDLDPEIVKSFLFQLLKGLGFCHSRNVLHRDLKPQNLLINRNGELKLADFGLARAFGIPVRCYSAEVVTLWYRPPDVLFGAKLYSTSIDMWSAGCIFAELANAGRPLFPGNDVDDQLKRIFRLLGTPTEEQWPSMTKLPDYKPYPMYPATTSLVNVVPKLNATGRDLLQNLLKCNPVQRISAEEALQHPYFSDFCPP
# Target sequence (Q15078 whole entry, looked up): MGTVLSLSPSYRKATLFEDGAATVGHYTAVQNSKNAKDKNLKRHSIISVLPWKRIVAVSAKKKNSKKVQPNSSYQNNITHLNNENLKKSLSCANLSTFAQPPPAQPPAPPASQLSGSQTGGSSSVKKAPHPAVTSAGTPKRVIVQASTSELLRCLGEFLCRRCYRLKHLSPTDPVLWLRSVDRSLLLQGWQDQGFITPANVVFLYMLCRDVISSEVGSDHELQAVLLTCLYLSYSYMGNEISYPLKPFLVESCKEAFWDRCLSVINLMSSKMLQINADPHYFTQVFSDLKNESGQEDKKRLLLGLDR
# CAL PDZ FP-2: blocks peptide binding to human CAL PDZ domain | Q9HD26 | purified CAL PDZ, TMR-peptide fluorescence polarization, 1 h | inhibition, % at 20 µM | hit rate 0.02% among 330,000 | AID 504414;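 active = highest replicate inhibition of at least 40%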;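 also: plate controls were DMSO neutral control wells for no effect and unlabeled competitor peptide control wells for full effect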
#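 System: tagged CAL PDZ domain. Schedule: 1 h room-temperature incubation prior to read. Signal: fluorescence polarization (mP). Measure: percent inhibition from loss of millipolarization.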
# Statin myotox sup: suppression of simvastatin myotoxicity; C2C12 myotubes + simvastatin, ATP luminescence, 48 h; scaled: DMSO 0, geranylgeraniol control 100; rescue of ATP level, % at 7.49 µM; hit rate 0.78% among 330,000;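 active = mean ATP rescue above about 67%, or every replicate alone reaching that limit, limit read from the data, passing the limit was not always enough; inconclusive = no clear call, values can overlap the other calls; inactive = mean under the limit and some replicate under it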;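 also: myotubes were challenged with 10 µM simvastatin during compound exposure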
# S100A4 inh HTS: S100A4-myosin IIA interaction inhibition. inhibition, % at 10.7 µM. AID 652163. hit rate 0.14% among 360,000. S100A4/TAMRA-MyoIIA peptide fluorescence polarization. P26447;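 active = mean inhibition of at least 70% across replicates, with every replicate also reaching that level; inconclusive = mean inhibition reaches 70% but some replicates fall short; inactive = mean inhibition below 70%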
#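 Material: human S100A4 monomer with TAMRA-labelled myosin IIA peptide; buffer or medium: HEPES pH 7.2 with CaCl2, KCl, NaCl, DTT, Triton; compound dosing: one concentration per compound; schedule: 5 min incubation before reading; benchmarks: neutral control DMSO, positive control TFP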
# * marks the source's active call; other numbers are inactive results; ? = inconclusive; . = no result shown; + = active, no number. A selection: hits, their analogues and other compounds. The true share with any hit is near 2%.
SMILES,CAL PDZ FP-1,dFosB activator,CDK5 inh,CAL PDZ FP-2,Statin myotox sup,S100A4 inh HTS
O=C(/C=C/c1ccccc1)CC(=O)c1ccccc1,-5.1,-5.9,-1.2,-1.4,-3.6,-0.7
COc1ccc(NC(=O)N[C@H]2C=C[C@@H](CC(=O)NCc3ccccn3)O[C@H]2CO)cc1,.,.,.,.,-3.5,-27.7
COc1ccc(NC(=O)NNC(=O)COc2ccc3cc(Br)ccc3c2)cc1,-1.7,4.8,-1.3,-1.1,0.9,-0.1
Cc1cc2c3nonc3ccc2n1C,-2.7,4.7,-0.7,-0.4,?,.
Cc1nc2c(sc(=S)n2Cc2ccco2)c(=O)n1CC(=O)Nc1ccccc1Cl,-4.1,56.4*,-11.9,-3.9,-46.8,-1.0
C[C@@H]1CN([C@@H](C)CO)C(=O)c2cccc(NS(=O)(=O)c3cn(C)cn3)c2O[C@@H]1CN(C)Cc1ccccc1,.,.,.,.,-14.6,2.3
COc1cc(C(=O)Oc2ccc(/C=N/NC(=O)c3ccncc3)cc2)cc(OC)c1OC,-7.4,-14.9,0.9,-3.3,.,-2.0
COc1ccc(-c2cc(-c3cc(OC)ccc3O)[nH]n2)cc1,-1.8,-16.0,-0.5,-1.9,-3.2,.
O=C(NCCN1CCN(C(=O)Nc2ccccc2)CC1)Nc1ccccc1,-3.5,-4.3,2.2,0.9,19.6,-1.2
CCC(C(=O)Nc1ccc(N2CCOCC2)c(S(=O)(=O)Nc2ccccc2OC)c1)c1ccccc1 (stereo not given),.,-3.6,-5.4,-0.8,-4.4,9.1
COc1ccc(N(CC(=O)NC2CCCC2)S(=O)(=O)c2ccc(NC(C)=O)cc2)cc1,0.9,-1.7,-2.2,-1.3,16.6,-5.8
COc1cnc(SCc2c(Cl)cccc2Cl)nc1Cl,-0.5,-9.8,0.8,-1.3,88.2*,-1.8
COCC(=O)N1C[C@H]2[C@@H](c3ccccc31)[C@@H](CO)N2C(=O)Nc1ccccc1F,.,.,.,.,-0.5,102.2*
COc1ccc2[nH]c3c(=O)n(CCCC(=O)NC4CCCCC4C)c(=S)[nH]c3c2c1 (stereo not given),0.3,51.8*,0.0,-2.3,3.7,-2.0
CCOC(=O)CCCCC(=O)c1[nH]c(=O)[nH]c1CSc1nc2ccccc2[nH]1,-1.8,-6.8,-3.5,-3.4,95.5*,-1.1
CCC(C)(CCNC(=O)Cc1ccccc1)c1ccccc1OC (stereo not given),-3.8,-3.9,-0.9,-1.4,121.1*,-2.2
CN(C)c1ccc(/C=C/C=C2/SC(=S)N(c3ccccc3)C2=O)cc1,0.7,4.9,0.2,-5.7,69.8*,.
CCc1ccccc1N(CC)C(=O)c1cn(CC)c(=O)c2cc(OC)c(OC)cc12,-2.6,-2.6,-0.4,-2.5,0.6,.
CCN1CCc2c(sc(NC(=O)c3ccc(S(=O)(=O)N(CC)c4ccccc4)cc3)c2C(N)=O)C1,4.9,40.8*,1.8,-3.8,-16.3,-4.1
O=C(C1CCOCC1)N1CC(=O)N2[C@H](C1)[C@@H](c1ccc(-c3cccnc3)cc1)[C@@H]2CO,.,.,.,.,.,3.8
Cc1ccc(NC(=O)CNC(=O)c2sc3ccccc3c2Cl)nc1,-3.4,-1.3,-0.6,-2.2,-13.8,8.3
C[C@@H]1CCCCO[C@@H](CN(C)C(=O)Nc2cccc3ccccc23)[C@H](C)CN([C@@H](C)CO)C(=O)c2cc(NS(=O)(=O)c3ccc(Cl)cc3)ccc2O1,.,.,.,.,136.8*,0.6
COc1ccccc1N(CC(=O)Nc1ccc2c(c1)OCCO2)S(C)(=O)=O,-7.2,5.5,2.2,-1.1,121.9*,.
N#CCNC(=O)c1nn2c(C(F)(F)F)cc(-c3ccccc3)nc2c1Br,74.9*,14.8,-0.6,.,13.8,-2.8
Cc1[nH]c2ccccc2c1/C=N/Nc1nc(Nc2ccccc2)nc(N2CCOCC2)n1,-3.4,23.5*,1.4,-1.7,.,.
O=[N+]([O-])c1ccccc1CN1CCN(S(=O)(=O)Cc2ccccc2)CC1,-3.7,-6.1,2.6,0.3,.,104.6*
CC1CCN(CCn2c(=S)[nH]c3cc4c(cc3c2=O)OCO4)CC1,-4.7,5.0,2.8,-2.6,?,0.3
COc1ccc(N=C2S/C(=C\c3ccc(Cl)c([N+](=O)[O-])c3)C(=O)N2CCN(C)C)cc1,-3.2,23.0*,1.0,.,1.0,-2.2
COc1ccc(C2CC(c3ccccc3)=NN2C(=O)CN2N=NC3C(=O)N(c4cccc(F)c4)C(=O)C32)cc1 (stereo not given),-3.1,-15.9,-1.6,-2.6,.,-1.6
